Source: ChEMBL document CHEMBL2016568, “Bromophenols as inhibitors of protein tyrosine phosphatase 1B with antidiabetic properties” (Bioorg Med Chem Lett, 2012)

How the values were obtained:
[1] = biological target: T1, Tyrosine-protein phosphatase non-receptor type 1 (Homo sapiens) (UniProt P18031); assay: Inhibition of GST-tagged human recombinant PTB1B using pNPP as substrate at 20 ug/ml after 3 mins
T1 sequence (whole entry): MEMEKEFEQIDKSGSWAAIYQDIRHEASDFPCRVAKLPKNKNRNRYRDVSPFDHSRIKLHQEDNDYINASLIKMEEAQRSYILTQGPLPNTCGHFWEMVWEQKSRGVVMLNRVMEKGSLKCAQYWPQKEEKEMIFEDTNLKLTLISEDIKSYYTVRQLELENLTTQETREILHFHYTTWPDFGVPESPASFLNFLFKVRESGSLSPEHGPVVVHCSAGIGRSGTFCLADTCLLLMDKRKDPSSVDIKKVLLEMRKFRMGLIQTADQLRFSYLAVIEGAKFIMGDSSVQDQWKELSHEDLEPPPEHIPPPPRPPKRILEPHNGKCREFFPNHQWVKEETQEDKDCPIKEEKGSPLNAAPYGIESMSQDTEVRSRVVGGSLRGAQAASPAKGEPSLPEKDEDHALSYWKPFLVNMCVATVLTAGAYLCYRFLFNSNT

[2] = biological target: T1, Tyrosine-protein phosphatase non-receptor type 1 (Homo sapiens); assay: Inhibition of GST-tagged human recombinant PTB1B using pNPP as substrate at 5 ug/ml after 3 mins
[3] = biological target: T2, Tyrosine-protein phosphatase non-receptor type 1 (Homo sapiens, UniProt P18031); assay: Inhibition of GST-tagged human recombinant PTB1B using pNPP as substrate after 3 mins
T2 sequence (P18031 whole entry): T1 sequence (whole entry)

Mus musculus [4] = assay: Antihyperglycemic activity in C57BL/Ks db/db mouse assessed as reduction of plasma glucose level at 50 mg/kg, po after 2 to 6 weeks by glucometer relative to control; format: functional; set-up: scale not given: the % may be the effect or the level left
Summary of the method: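 db/db mice (C57BL/Ks, 10 weeks old, n = 8 per group) given compound orally in 0.5% sodium carboxymethyl cellulose for six weeks, with a vehicle model group. Postprandial blood glucose read weekly by glucometer. Baseline, 2-week and 6-week values given as mean ± SD. Percent decrease reported at 6 weeks, with statistics against the model group.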

Mus musculus [5] = assay: Antihyperglycemic activity in C57BL/Ks db/db mouse assessed as reduction of glycosylated hemoglobin level using HbA1c reagent at 50 mg/kg, po after 2 to 6 weeks relative to control; format: functional; set-up: scale not given: the % may be the effect or the level left
Summary of the method: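 HbA1c measured in C57BL/Ks db/db mice (n = 8 per group, 10 weeks old at start). Mice received oral doses suspended in 0.5% sodium carboxymethyl cellulose for six weeks, alongside a vehicle-treated model group. Results given as mean ± SD, compared against the model group.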

Mus musculus [6] = assay: Antidyslipidemic activity in C57BL/Ks db/db mouse assessed as reduction of triacylglycerol level at 50 mg/kg, po after 2 weeks (reference value: 1.24 +/- 0.12 mmol/L); format: functional
Mus musculus [7] = assay: Antidyslipidemic activity in C57BL/Ks db/db mouse assessed as reduction of triacylglycerol level at 50 mg/kg, po after 6 weeks (reference value: 1.56 +/- 0.17 mmol/L); format: functional
Mus musculus [8] = assay: Antidyslipidemic activity in C57BL/Ks db/db mouse assessed as reduction of total cholesterol level at 50 mg/kg, po after 2 weeks (reference value: 9.8 +/- 0.7 mmol/L); format: functional
Mus musculus [9] = assay: Antidyslipidemic activity in C57BL/Ks db/db mouse assessed as reduction of total cholesterol level at 50 mg/kg, po after 6 weeks (reference value: 9.2 +/- 1.2 mmol/L); format: functional

Structure (SMILES)	inhibition [1] [%]	inhibition [2] [%]	also measured
COc1cc(Cc2c(Br)c(Br)c(OC)c(OC)c2Br)c(Br)c(Br)c1OC	98.7	49.3	
Oc1ccc(Cc2cc(O)c(O)cc2Br)cc1O	12.2		
O=C(c1cc(O)c(O)cc1Br)c1cc(O)c(O)cc1Br	8.74		
Oc1cc(Br)c(Cc2cc(O)c(O)cc2Br)cc1O	20.9		
COc1c(Br)c(Br)c(Cc2c(Br)c(Br)c(OC)c(OC)c2Br)c(Br)c1OC	96.9	37.9	
O=C(c1ccc(O)c(O)c1)c1cc(O)c(O)cc1Br	11.2		
COc1cc(Br)c(C(=O)c2cc(OC)c(OC)c(Br)c2Br)cc1OC	37.5		
CN(CCOc1ccc(CC2SC(=O)NC2=O)cc1)c1ccccn1 (configuration not stated) [ROSIGLITAZONE]			Activity (Mus musculus [4]): 48.4%; Activity (Mus musculus [5]): 2.56%; Activity (Mus musculus [6]): 1.06 mmol/L; Activity (Mus musculus [7]): 1.29 mmol/L; Activity (Mus musculus [8]): 6.5 mmol/L; Activity (Mus musculus [9]): 7.7 mmol/L

More lines, main results first:

inhibition [1] [%]	inhibition [2] [%]	Structure (SMILES)	also measured
20.3		O=C(c1cc(O)c(O)c(Br)c1Br)c1cc(O)c(O)c(Br)c1Br	
69.8	50.6	COc1cc(C(=O)c2c(Br)c(Br)c(OC)c(OC)c2Br)c(Br)c(Br)c1OC	IC50 [3]: 3.26 µM
13.5		O=C(c1ccc(O)c(O)c1)c1ccc(O)c(O)c1	
105	47.8	COc1c(Br)c(Br)c(C(=O)c2c(Br)c(Br)c(OC)c(OC)c2Br)c(Br)c1OC	IC50 [3]: 2.02 µM
78.6	29.2	O=C(c1c(Br)c(O)c(O)c(Br)c1Br)c1c(Br)c(O)c(O)c(Br)c1Br	
42.7		O=C(c1cc(O)c(O)cc1Br)c1cc(O)c(O)c(Br)c1Br	
14.4		COc1ccc(Cc2cc(OC)c(OC)cc2Br)cc1OC	
